# According to PubChem BioAssay:
# Active and inactive are the calls of the source.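 How the source made its calls, unless noted: active means fluorescence slope after compound addition differing from the mean of all screened samples at 99.7% confidence, in either direction; inactive means the rest.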
# Tests used:
# [1] = inhibitors of TNFa-induced NFkB p65 translocation, primary screen, imaging, HUVEC, MLSMR starter and 10KST1 sets (AID 438;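 active means inhibition above 20% together with a positive visual image hit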;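 further: compound added about 3h40 before a 20 min TNFalpha stimulation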;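 on inhibition: signal is the nuclear over cytoplasmic p65 intensity ratio per well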); details: HUVEC TNFa-induced p65 nuclear translocation; cell count: measured here: nuclei count (cytotoxicity indicator), at 2.08 µM; inhibition: at 2 µM, stronger effect = higher value, 0% TNFa-plus-vehicle, 100% no-TNFa wells
# [2] = inhibitors of mutant huntingtin aggregation, primary screen, imaging, exon1htt(103Q)mCFP cells, high-content imaging (AID 483;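 active means visual image review flags a hit and inhibition of aggregation exceeds 20%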;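 further: compound exposure lasted 3 days before fixation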;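 on nuclei count: percent of the per-plate median nuclei count of sample wells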); details: exon1htt(103Q)mCFP cell line, aggregate imaging, at 2 µM; inhibition of aggregation: stronger effect = higher value; nuclei count: measured here: cell count, toxicity
# [3] = inhibitors of E-selectin induction by TNFa, primary screen, imaging, HUVEC, immunofluorescence, MLSMR starter and 10KST1 sets (AID 487;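 active means visually confirmed hit in the image check and inhibition above 20%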;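 on inhibition: signal is fraction of cell area covered by stained E-selectin grains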;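 on nuclei count: 100% = median nuclei count of all wells on the same plate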); details: HUVEC TNFalpha-induced E-selectin immunofluorescence imaging, at 2 µM; inhibition: stronger effect = higher value; nuclei count: measured here: cell number, toxicity
# [4] = molecular target: Voltage-gated potassium channel subunit beta-2 (Rattus norvegicus) (UniProt P62483); test: KvBeta enzyme negative modulators, primary screen, biochemical, NADPH fluorescence (AID 622;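 active means fluorescence slope higher than the sample average by over 3 SD, cut at about -0.22 in these data, passing the limit was not always enough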;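 further: slope of raw intensity against log time taken from 70 to 1610 s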); details: recombinant KvBeta, 4-cyanobenzaldehyde reduction, at 10 µM, stronger effect = higher value
# Chain of Voltage-gated potassium channel subunit beta-2 (Rattus norvegicus) (P62483 whole entry, looked up): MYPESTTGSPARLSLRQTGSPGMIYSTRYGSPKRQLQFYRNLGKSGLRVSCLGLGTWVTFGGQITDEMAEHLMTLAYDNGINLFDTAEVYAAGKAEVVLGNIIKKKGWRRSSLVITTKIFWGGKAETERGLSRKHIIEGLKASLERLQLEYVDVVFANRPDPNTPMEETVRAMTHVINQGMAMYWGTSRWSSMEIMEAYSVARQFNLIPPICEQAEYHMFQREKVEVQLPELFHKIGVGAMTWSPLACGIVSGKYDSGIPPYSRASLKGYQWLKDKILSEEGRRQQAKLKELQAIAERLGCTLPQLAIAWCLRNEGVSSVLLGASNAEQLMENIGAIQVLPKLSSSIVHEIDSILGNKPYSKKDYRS
# [5] = molecular target: Voltage-gated potassium channel subunit beta-2 (Rattus norvegicus) (UniProt P62483); test: KvBeta positive modulators, primary screen, biochemical, NADPH fluorescence (AID 623;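 active means NADPH fluorescence slope more negative than the mean of all samples by about 3 SD, 99.7% confidence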;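 further: fluorescence intensity change per second fitted from 20 to 320 s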); details: Recombinant KvBeta, NADPH fluorescence decrease slope, 10 min; at 10 µM; stronger effect = lower value
# [6] = molecular target: Alpha-2C adrenergic receptor (Homo sapiens) (UniProt P18825); test: modulators of alpha2C/GIRK thallium flux, primary screen, cell-based, HEK293 alpha2C/GIRK1/2 (AID 624); details: thallium flux BTC fluorescence, at 10 µM, actives lie on both sides;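 further: slope of fluorescence ratio to pre-addition baseline per second over 15 to 24 s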
# Chain of Alpha-2C adrenergic receptor (Homo sapiens) (P18825 whole entry, looked up): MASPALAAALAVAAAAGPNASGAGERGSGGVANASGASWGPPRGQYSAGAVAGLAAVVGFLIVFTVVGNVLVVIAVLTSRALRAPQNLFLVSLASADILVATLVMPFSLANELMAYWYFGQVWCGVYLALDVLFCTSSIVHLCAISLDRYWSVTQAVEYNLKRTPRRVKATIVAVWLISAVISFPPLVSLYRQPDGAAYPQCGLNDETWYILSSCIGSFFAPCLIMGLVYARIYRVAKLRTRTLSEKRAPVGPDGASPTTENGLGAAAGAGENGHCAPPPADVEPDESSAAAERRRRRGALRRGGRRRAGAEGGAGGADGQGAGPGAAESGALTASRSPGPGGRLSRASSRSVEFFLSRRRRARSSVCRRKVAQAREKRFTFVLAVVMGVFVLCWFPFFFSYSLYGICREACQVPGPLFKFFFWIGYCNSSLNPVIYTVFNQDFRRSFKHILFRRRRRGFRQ
# [7] = inhibitors of larval lipid processing in zebrafish, primary screen, whole organism, PED6 fluorescence, gall bladder and intestine (AID 686;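 active means a full or partial loss of lipid-probe fluorescence in the fish gall bladder, intestine or both, judged by eye; inactive means no fluorescence loss, or compound toxic to the fish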;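 further: larvae 5 to 7 days old with five fish per well; signal comes from phospholipase A2 cleavage of quenched PED6 carried via bile; overnight exposure to compound and PED6 before scoring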); details: Zebrafish larvae PED6 lipid processing, fluorescence scoring; screened at 20 µM (by protocol)
# In short: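 System: live zebrafish larvae aged 5-7 days, whole organism; measure: graded gall bladder and intestinal fluorescence inhibition per well; incubation: overnight exposure; reagent: ingested quenched lipid PED6 at 100 nM; signal: By-eye fluorescence microscopy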
# [8] = inhibitors of Sendai virus-induced IRF3 signaling, primary screen, TLR/RLR signaling modifier project, cell-based, Sendai virus stimulus, luciferase, 10K MLSCN set (AID 602276;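 active means inhibition at or above 50% at 10 µM; inactive means inhibition below 50%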;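 further: firefly luciferase from ISG56 promoter only with Renilla not read in this screen; 0% = Sendai virus plus DMSO and 100% = medium plus DMSO without virus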); details: HEK293 RL24 IRF3 luciferase reporter, at 10 µM, stronger effect = higher value
# [9] = inhibitors of poly I:C-induced TLR3 signaling, primary screen, cell-based, poly I:C stimulus, luciferase, 10K MLSCN set (AID 602277;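 active means inhibition of the reporter signal at or above 50%; inactive means inhibition below 50%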); details: HEK293-TLR3 RL24 IRF3 luciferase reporter, at 10 µM, stronger effect = higher value
Compound,cell count [1],inhibition [1],inhibition of aggregation [2],nuclei count [2] [%],inhibition [3],nuclei count [3] [%],fluorescence slope [4],NADPH fluorescence slope [5],slope [6],outcome [7],inhibition [8],inhibition [9]
O=C(CSc1nnc(-c2ccc(Br)cc2)n1C1CCCCC1)N1CCCC1,306,-17.8% (inactive),5.3% (inactive),101,4.3% (inactive),81.3,-0.371 (inactive),1.5e-05 (inactive),0.00599 (inactive),inactive,-3.56% (inactive),-4.51% (inactive)
CCOC(=O)c1oc2cc(OCC(N)=O)ccc2c(=O)c1-c1ccc(OC)c(OC)c1,411,8.1% (inactive),-10.4% (inactive),106,-114% (inactive),102,-0.445 (inactive),-0.000137 (inactive),0.0045 (inactive),inactive,19.4% (inactive),22.5% (inactive)
COC(=O)CCn1nnc(-c2ccc(C)cc2)n1,390,7.6% (inactive),-4.9% (inactive),110,-24.9% (inactive),108,-0.341 (inactive),-4.2e-06 (inactive),0.00816 (inactive),inactive,21.3% (inactive),24.4% (inactive)
CCOc1ccccc1C1N(c2ccc(F)cc2)C(=O)C2CCCN21 (centres undefined),465,-0.3% (inactive),-10.1% (inactive),103,45.7% (inactive),91.5,-0.349 (inactive),-4.9e-05 (inactive),0.00484 (inactive),inactive,13.2% (inactive),17.1% (inactive)
O=C(NCC(=O)N(c1cccnc1)C(C(=O)NC1CCCCC1)c1cccnc1)c1ccco1 (centres undefined),424,6.8% (inactive),6.3% (inactive),109,-37.8% (inactive),110,-0.39 (inactive),-5.1e-05 (inactive),0.00388 (inactive),inactive,9.81% (inactive),6.29% (inactive)
O=C(c1ccc2snnc2c1)N1CCOCC1,370,6.3% (inactive),-11.2% (inactive),107,-50.1% (inactive),117,-0.371 (inactive),-4.9e-05 (inactive),0.00486 (inactive),inactive,10.1% (inactive),13.9% (inactive)
O=C(CCCn1c(=O)[nH]c2ccsc2c1=O)N1CCN(c2ccccn2)CC1,665,-5.2% (inactive),-1% (inactive),97.2,-13.1% (inactive),106,-0.386 (inactive),-4.1e-05 (inactive),0.00451 (inactive),inactive,8.33% (inactive),13.1% (inactive)
COc1ccc(CCN2C(=O)CC(N3CCN(S(=O)(=O)c4ccccc4)CC3)C2=O)cc1 (centres undefined),666,11.3% (inactive),19.5% (inactive),106,69.9% (active),110,-0.483 (inactive),-8.5e-06 (inactive),0.0045 (inactive),inactive,11.6% (inactive),6.07% (inactive)
CCCc1cc(=O)oc2cc(C)cc(OC(=O)c3ccco3)c12,298,-9% (inactive),14.4% (inactive),86,-170% (inactive),108,-0.399 (inactive),-3.5e-05 (inactive),0.00456 (inactive),inactive,-12.5% (inactive),-18.4% (inactive)
COC(=O)c1[nH]c2ccc(C)cc2c1NC(=O)CN1CCCC(C)(C)C1,422,7.3% (inactive),-2.1% (inactive),101,-330% (inactive),107,-0.37 (inactive),-2.6e-05 (inactive),0.00452 (inactive),inactive,8.28% (inactive),18% (inactive)
COc1ccc(COC(=O)c2n[nH]c3ccccc23)cc1F,380,3.9% (inactive),-16% (inactive),125,-1.8% (inactive),107,-0.444 (inactive),-5.5e-05 (inactive),0.00618 (inactive),inactive,-16.1% (inactive),-49.8% (inactive)
CCOC(=O)/C=C1\SCC(=O)N1Cc1nnc(-c2ccccc2Br)o1,505,0.5% (inactive),-7.7% (inactive),98.7,-51.5% (inactive),123,-0.452 (inactive),-5.3e-05 (inactive),0.00466 (inactive),inactive,12.8% (inactive),10.1% (inactive)
CCOCCCN(Cc1cc2cc(C)cc(C)c2[nH]c1=O)C(=O)N(CC)CC,320,4.5% (inactive),2.5% (inactive),92.2,-15.3% (inactive),106,-0.423 (inactive),-3.6e-05 (inactive),0.00543 (inactive),inactive,-10.7% (inactive),-6.77% (inactive)
COc1ccc(Cl)cc1NC(=O)CSc1nncn1-c1cccnc1,391,-10.2% (inactive),25.6% (inactive),58.8,60.5% (active),93.1,-0.296 (inactive),1.5e-05 (inactive),0.00524 (inactive),inactive,15.1% (inactive),22.7% (inactive)
CCCCN1CN(S(=O)(=O)c2cccs2)c2nc3ccccc3nc21,253,-13% (inactive),0.5% (inactive),83.1,0.2% (inactive),91.6,-0.393 (inactive),-5.6e-05 (inactive),0.00634 (inactive),inactive,-4.14% (inactive),-4.36% (inactive)
O=C(NCCCN1CCOCC1)c1cc(-c2ccc(Cl)cc2)on1,264,-1.8% (inactive),-1.6% (inactive),102,-8.4% (inactive),113,-0.294 (inactive),1.2e-05 (inactive),0.00493 (inactive),inactive,6.84% (inactive),-3.16% (inactive)
Cc1nnc(SCCCn2c(N3CCCCC3)nc3c2c(=O)[nH]c(=O)n3C)s1,382,-2.4% (inactive),-17.5% (inactive),109,-64.9% (inactive),93.7,-0.458 (inactive),-1.1e-05 (inactive),0.00412 (inactive),inactive,8.32% (inactive),17.6% (inactive)
COc1cccc(N2CCN(CC(=O)c3c[nH]c4ccc(OC)cc34)CC2C)c1 (centres undefined),508,-6.7% (inactive),6% (inactive),85.4,-36.3% (inactive),103,-0.368 (inactive),-3.9e-05 (inactive),0.00529 (inactive),inactive,12.4% (inactive),16% (inactive)
COC(=O)c1ccccc1NC(=O)c1cnc2sccn2c1=O,505,-19.2% (inactive),14% (inactive),77.5,14.9% (inactive),98,-0.369 (inactive),-5.8e-05 (inactive),0.00479 (inactive),inactive,5.91% (inactive),-1.07% (inactive)
CNC(=O)OC(C)CNS(=O)(=O)c1ccc(C)cc1 (centres undefined),441,9.8% (inactive),5.2% (inactive),103,-36.3% (inactive),118,-0.433 (inactive),-4.1e-05 (inactive),0.00412 (inactive),inactive,19.5% (inactive),17.5% (inactive)
O=C(O)CSc1ncn[nH]1,718,-14.4% (inactive),22.9% (inactive),98.3,-28.2% (inactive),112,-0.454 (inactive),-4.4e-05 (inactive),0.00435 (inactive),inactive,15.3% (inactive),12.4% (inactive)
CN(CCNC(=O)c1ccc(N2CCCC2=O)cc1)CCc1ccccc1,624,-24% (inactive),17.8% (inactive),84.6,-79.5% (inactive),111,-0.393 (inactive),-2.4e-05 (inactive),0.00561 (inactive),inactive,6.9% (inactive),10.4% (inactive)
O=C(Nc1ccccc1C(=O)O)c1cccc(NC(=O)c2ccc(Br)o2)c1,489,-9.3% (inactive),-2.4% (inactive),99.2,-26.5% (inactive),161,-0.441 (inactive),-4e-05 (inactive),0.00477 (inactive),inactive,6.35% (inactive),8.3% (inactive)
CCCN1CCN(C(=O)Cn2cccc2C(=O)c2ccccc2)CC1,568,5.4% (inactive),-4.9% (inactive),109,-0.1% (inactive),108,-0.405 (inactive),-5.8e-05 (inactive),0.00424 (inactive),inactive,7.77% (inactive),11.7% (inactive)
CC(=O)N1CN(C2CCCC2)Cc2c1sc1c2CCCC1,793,-14% (inactive),11.7% (inactive),99.2,26.2% (inactive),90.6,-0.433 (inactive),-1.9e-07 (inactive),0.00682 (inactive),inactive,5.21% (inactive),20% (inactive)
Cc1cc(C(=O)N2CCCc3ccccc32)no1,312,-4.5% (inactive),13% (inactive),77.3,-10.5% (inactive),89.2,-0.39 (inactive),-4.1e-06 (inactive),0.00507 (inactive),inactive,-8.74% (inactive),-14.5% (inactive)
CCCc1ccccc1OCCNC(C)=O,585,9.6% (inactive),18.6% (inactive),116,-76.7% (inactive),105,-0.366 (inactive),-3.9e-06 (inactive),0.00527 (inactive),inactive,-4.34% (inactive),3.6% (inactive)
